Source: ChEMBL document CHEMBL5046259, “Cannabinoids Block Cellular Entry of SARS-CoV-2 and the Emerging Variants” (J Nat Prod, 2022)
Values after ≈ are worked out from the molar mass of the structure shown.

Columns and labels:
Format in all cases: functional, organism-based
SARS-CoV-2 [1] = test: Antiviral activity against pseudovirus SARS-CoV-2 spike protein infected in HEK293T cells overexpressing ACE2 assessed as inhibition on pseudovirus infection incubated for 45 hrs by fluorescence microscopy; details: Severe acute respiratory syndrome coronavirus 2, HEK-293T
How it was run: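 293T-ACE2 cells were seeded at 10 000 per well. Spike-pseudotyped lentivirus carrying a GFP reporter was mixed with 2-fold serial dilutions of compound (in DMSO) or vehicle for 1 h at 37 °C, then added to cells with 5 μg/mL Polybrene. After 44 h, cells were fixed and DAPI-stained. Total GFP area was normalized to DAPI and to vehicle (n = 3). IC50 came from a three-parameter logistic fit.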

SARS-CoV-2 [2] = test: Antiviral activity against SARS-CoV-2 variant B.1.1.7 strain infected in African green monkey Vero E6 cells assessed as inhibition of viral entry incubated for 1 hr proir to infection and measured after 48 hrs by Focus forming assay; details: Severe acute respiratory syndrome coronavirus 2, B.1.1.7, Vero C1008
SARS-CoV-2 [3] = test: Antiviral activity against SARS-CoV-2 variant B.1.351 strain infected in African green monkey Vero E6 cells assessed as inhibition of viral entry incubated for 1 hr prior to infection and measured after 48 hrs by Focus forming assay; details: Severe acute respiratory syndrome coronavirus 2, B.1.351, Vero C1008

| Structure (SMILES) | IC50 (SARS-CoV-2 [1]) [µg/mL] | IC50 (SARS-CoV-2 [2]) [µg/mL] | IC50 (SARS-CoV-2 [3]) [µg/mL] |
| --- | --- | --- | --- |
| CCCCCc1cc(O)c(C/C=C(\C)CCC=C(C)C)c(O)c1C(=O)O [CANNABIGEROLIC ACID] | 8.4 (≈ 23.3 µM) | 26 (≈ 72.1 µM) | 35 (≈ 97.1 µM) |
| C=C(C)[C@@H]1CCC(C)=C[C@H]1c1c(O)cc(CCCCC)c(C(=O)O)c1O [CANNABIDIOLIC ACID] | 7.7 (≈ 21.5 µM) | 11 (≈ 30.7 µM) | 19 (≈ 53 µM) |
